SUMO1-SIM PPI: alters human SUMO1 binding to SIM partners | P63165 | SUMO1 binding to a labelled peptide, TR-FRET, 1 h | inhibition, % at 20 µM | 360,000 compounds, 0.33% hits | AID 602429; in the data active = inhibition above about 37%
Target sequence (P63165 whole entry, looked up): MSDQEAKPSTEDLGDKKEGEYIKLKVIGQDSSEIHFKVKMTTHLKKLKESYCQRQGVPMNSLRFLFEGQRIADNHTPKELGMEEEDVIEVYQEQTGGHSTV
LMPTP inh: LMPTP (human) inhibition; inhibition, % at 20 µM; 360,000 compounds, 0.22% hits; recombinant LMPTP-A, OMFP fluorogenic substrate, fluorescence intensity;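 active = compounds that cut the enzyme signal by at least half of the control window in the single-dose screen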
Target sequence (P24666 whole entry, looked up): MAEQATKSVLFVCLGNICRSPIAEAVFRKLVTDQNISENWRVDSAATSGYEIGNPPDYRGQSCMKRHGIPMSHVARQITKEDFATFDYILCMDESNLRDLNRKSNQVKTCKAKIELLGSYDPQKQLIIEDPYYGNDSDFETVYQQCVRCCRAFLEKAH
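Test system: LMPTP-A phosphatase enzyme. Amount: LMPTP-A at 0.625 nM final in the reaction. Reagent: OMFP substrate, 400 µM final. Times: 50 min at room temperature. Signal: endpoint fluorescence intensity from OMFP dephosphorylation. Read-out basis: % inhibition. Benchmarks: no-enzyme and uninhibited controls.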
Scp1 inh: blocks human Scp-1 phosphatase activity | Recombinant Scp1, phosphopeptide, malachite green phosphate absorbance | inhibition, % at 20 µM | 340,000 compounds, 0.88% hits | AID 493091;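 active = inhibition above about 50% at 20 µM, limit read from the data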
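System: SCP-1 catalytic domain; Reagent: Phospho 17-mer peptide substrate; Doses: one concentration, 20 µM, with 1.0% DMSO; Incubation: 45 min room-temperature reaction, 5 min colour, 30 min stabiliser; Signal: Phosphate-binding colour reagent, absorbance read at 630 nm.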
DNMT1 block: inhibitors of human DNMT1 | P26358 | DNMT1 molecular beacon, Hinp1I cleavage, fluorescence | inhibition (reported as % activation of signal), % at 10 µM | 360,000 compounds, 0.83% hits | AID 588458; in the data active = inhibition above about 50%
STEP block: inhibitors of human striatal-enriched phosphatase STEP; P54829; recombinant STEP, OMFP fluorogenic substrate, fluorescence; inhibition, % at 20 µM; 360,000 compounds, 0.25% hits;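 active = inhibition at 20 µM, scaled per plate between control wells, above about 37%, limit read from the data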
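Material: STEP (striatal-enriched tyrosine phosphatase) enzyme, cell-free; Compound dosing: 20 µM single dose in 1% DMSO; Technique: fluorescence read at 480 nm ex / 540 nm em; Times: reaction 20 min, ambient temperature; Medium: 50 mM Bis-Tris pH 6.0 with 2.5 mM DTT and 0.005% Tween 20; Also added: OMFP at 25 µM.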
CSN deneddyl inh: CSN deneddylation inhibition. Q92905. Purified CSN, SCF-Nedd8-OG deneddylation, fluorescence polarization. inhibition, % at 12.5 µM. 360,000 compounds, 0.38% hits. AID 651999;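 active = pattern-corrected inhibition above about 35%, with an unprinted fluorescence ratio check between 0.5 and 1.5, limit read from the data, passing the limit was not always enough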
Target sequence (Q92905 whole entry, looked up, one chain of several): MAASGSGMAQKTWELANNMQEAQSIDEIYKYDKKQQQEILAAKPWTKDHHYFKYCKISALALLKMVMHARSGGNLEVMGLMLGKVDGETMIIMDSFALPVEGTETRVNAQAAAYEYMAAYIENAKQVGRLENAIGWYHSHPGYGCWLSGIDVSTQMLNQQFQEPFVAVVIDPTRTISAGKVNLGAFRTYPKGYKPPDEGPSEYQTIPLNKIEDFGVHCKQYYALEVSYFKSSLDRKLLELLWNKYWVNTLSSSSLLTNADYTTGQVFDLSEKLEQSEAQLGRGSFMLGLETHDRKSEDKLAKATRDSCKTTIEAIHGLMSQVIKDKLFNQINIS
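test system = HEK293T-derived human Csn5 enzyme | amount = 0.24 nM Csn5 enzyme, final concentration | medium = Tris/NaCl/DTT buffer, pH 7.5 | schedule = 90 min reaction at room temperature | signal = FP | evaluation = inhibition of Csn5 cleavage, % | compound dosing = single dose of 12.5 µM compound with 0.25% DMSO | probe or stimulus = 10 nM SCFSkp2-Nedd8OG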
Beacon interf DR: counter-screen for DNMT1 inhibitors: spectral interference, dose response; 200 tested, under 10 active; shares compounds with DNMT1 block; molecular beacon fluorescence; AID 602382; IC50, µM; call rule not given here
DNMT1 confirm: confirmation of human DNMT1 inhibitors. shares compounds with DNMT1 block. DNMT1 molecular beacon HinP1I cleavage, fluorescence. inhibition, % at 10 µM. 2,300 compounds, 8% hits. AID 602385;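 active = average inhibition of at least 30% in the single-concentration confirmation test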
Beacon interf: beacon fluorescence artifact counter-screen | AID 602387 | 2,300 compounds, 1% hits | shares compounds with DNMT1 block | DNMT1 molecular beacon spectral interference counterscreen, fluorescence 485/520 | activation (fluorescence interference), % at 10 µM;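 active = activation of at least 30% at 10 µM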;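 note: DNMT1 catalytic domain with a HinP1I cleavage step and a FAM/dabcyl DNA beacon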
Numbers stand for hits; – = inactive; · = no result given. An excerpt weighted towards active compounds, which were near 1.9% of everything screened.

SMILES | SUMO1-SIM PPI | LMPTP inh | Scp1 inh | DNMT1 block | STEP block | CSN deneddyl inh | DNMT1 confirm | Beacon interf | others
Cc1ccc(NC(=O)C(=O)NN)cc1 | – | – | – | 75 | – | – | – | –
O=C(O)c1ccc(C=NN=Cc2ccco2)cc1 | – | – | – | – | – | – | · | ·
O=C(CC1C[C@H](C(=O)N2CCCCC2)[C@@]2(CCc3ccccc3)c3[nH]c4ccccc4c3CCN2C1=O)NCCC1=CCCCC1 (stereo partly drawn) | – | – | – | 60 | – | – | – | –
CCOc1nc(NC(=O)NS(=O)(=O)Oc2ccccc2Cl)nc(-c2ccccc2)n1 | – | – | – | – | – | – | · | ·
CN(CCOc1ccc(Cl)cc1)C(=O)c1cc([N+](=O)[O-])ccc1N1CCOCC1 | – | – | – | – | – | – | · | ·
CCCc1ccc(C(=O)NNc2cc(Cl)ccc2Cl)cc1 | – | – | – | – | – | – | · | ·
COc1ccc(/C=C/C(=O)NC(=S)Nc2ccc(S(=O)(=O)N=C(N)N)cc2)cc1OC | – | – | – | 61.0 | – | – | – | –
O=C(Nc1ccc(N2CCCC2)cc1)c1cccc(F)c1 | – | – | – | 65 | – | – | – | –
CCN(CC(=O)Nc1c(F)cccc1F)C(=O)c1ccc2ccccc2n1 | – | – | – | – | – | – | · | ·
O=Nc1ccc(O)c2ncccc12 | – | – | – | – | – | – | · | ·
O=C(c1cc(-c2ccco2)nc2ccccc12)N1CCN(Cc2ccccc2)CC1 | – | – | – | – | – | – | · | ·
Cc1cc(C)nc(Nc2ccc(Br)cc2C(=O)O)n1 | – | – | – | 55 | – | – | – | –
COc1ccc(C)cc1NC(=O)CN(Cc1nnc(-c2ccc(Cl)cc2)o1)C1CCCC1 | – | – | – | 59 | – | – | – | –
O=C(O)c1ccc2nc(-c3ccco3)c(-c3ccco3)nc2c1 | 39.6 | – | – | 99.7 | – | – | – | –
O=C(COC(=O)C1CC(=O)N(Cc2ccco2)C1)c1ccc(OC(=O)c2ccco2)cc1 (stereo not drawn) | – | – | 80.5 | 76.0 | – | – | – | –
Cc1ccc(N=Cc2c(O)[nH]c3ccccc23)c([N+](=O)[O-])c1 | – | – | – | 59.0 | – | – | – | –
COC(=O)C1=C(CS(=O)(=O)c2ccccc2)NC(=O)NC1c1ccc(O)cc1 (stereo not drawn) | – | – | – | – | – | – | · | ·
CCOC(=O)c1ccccc1NC(=O)COC(=O)CSC(C)C(=O)Nc1cc(C)on1 (stereo not drawn) | – | – | – | – | – | – | · | ·
NCCc1nnc(SCC(=O)c2ccc(Cl)cc2)o1 | – | – | – | – | – | – | · | ·
O=C(c1cc(S(=O)(=O)N2CCOCC2)c(Cl)cc1Cl)N1CCN(S(=O)(=O)c2cccc(F)c2)CC1 | – | – | – | – | – | – | · | ·
Cc1ccc(NC(=O)C2Cc3ccccc3CN2C(=O)c2ccccc2)cc1Cl (stereo not drawn) | – | – | – | – | – | – | · | ·
Cc1ccc(NC2=C/C(=N\S(=O)(=O)c3cccs3)c3ccccc3C2=O)c(C)c1 | – | – | – | – | – | – | · | ·
CC(=O)Nc1cc(-c2cccc(C(=O)NCCO)c2)cn2c(-c3ccc(F)c(Cl)c3)cnc12 | – | – | · | – | – | – | · | ·
CCOc1ccc(NC(=O)CN(C)C(=O)c2cc3c(s2)CCC3)cc1OCC | – | – | · | 93.5 | – | – | – | –
O=C(/C=C/c1cccc([N+](=O)[O-])c1)NCCN1CCOCC1 | – | – | – | – | – | – | · | ·
SMILES | SUMO1-SIM PPI | LMPTP inh | Scp1 inh | DNMT1 block | STEP block | CSN deneddyl inh | DNMT1 confirm | Beacon interf | others
Cc1ccccc1OCC(=O)Nc1ccc(N2CCOCC2)cc1N1CCOCC1 | – | – | – | – | – | – | · | ·
CN(c1ccccc1)c1ccc(/C=C(/CCC(=O)O)c2nc3ccccc3s2)cc1[N+](=O)[O-] | 39.0 | – | – | 84.7 | – | – | – | – | Beacon interf DR=–
Cc1nc2nc3c(c(=O)n2[nH]1)CCC3 | – | – | – | – | – | – | · | ·
CC1Cc2ccccc2N1S(=O)(=O)c1cnc[nH]1 (stereo not drawn) | – | – | – | – | – | – | · | ·
Cc1ccc(NC(=O)NCCCN2CCCC2=O)cc1 | – | – | – | – | – | – | · | ·
CSc1ccc(/C=C/C(=O)OCC(=O)NC2CCCCCC2)cc1 | – | – | · | 65.1 | – | – | – | –
COc1cccc(S(=O)(=O)N(C)C[C@@H]2Oc3cc(Br)ccc3S(=O)(=O)N([C@@H](C)CO)C[C@@H]2C)c1 | – | – | · | 83 | – | – | – | –
Cc1ccc(S(=O)(=O)NC(=O)c2ccc(Br)o2)cc1 | – | – | – | – | – | – | · | ·
CCOC(=O)c1oc2cc(O)ccc2c(=O)c1-c1ccccc1OC | – | – | – | – | – | – | · | ·
O=C1NC(=S)S/C1=C\c1ccc(SCc2ccccc2)o1 | – | – | – | 82 | – | – | – | –
c1ccc2c(c1)OCCOCCOc1ccccc1OCCOCCO2 | – | – | – | – | – | – | · | ·
O=C(N/N=C/c1cccc(F)c1)c1cc(-c2ccco2)nc2ccccc12 | – | 55.6 | 81.1 | 97.3 | – | – | 67.8 | – | Beacon interf DR=–
O=C(CSc1n[nH]c(=O)n1-c1ccc2c(c1)OCCO2)Nc1ccccc1 | – | – | – | – | – | – | · | ·
CSc1nc(C)cc(OCCNS(=O)(=O)c2cc(C)ccc2C)n1 | – | – | – | 67.0 | – | – | – | –
CCc1nnc(NC(=O)c2ccc(-c3ccc(C(C)=O)cc3)o2)s1 | – | – | – | – | – | – | · | ·
CCOc1ccc2oc(C(=O)Nc3nccs3)c(C)c2c1 | – | – | – | 68 | – | – | – | –
COc1cccc(N(C(=O)Cn2nnc(-c3cccs3)n2)C(C(=O)NC2CCCCC2)c2ccncc2)c1 (stereo not drawn) | – | – | – | 68 | – | – | – | –
O=C(c1ccc2[nH]c3c(c2c1)CCCC3)N1CCN(c2ccc(F)cc2)CC1 | – | – | – | 59.4 | – | – | – | –
O=C(CCS(=O)(=O)c1ccc(Cl)cc1)Nc1ccccc1Br | – | – | – | – | – | – | · | ·
